ChEMBL document CHEMBL1132975, “2',6'-Dimethylphenoxyacetyl: a new achiral high affinity P(3)-P(2) ligand for peptidomimetic-based HIV protease inhibitors” (J Med Chem, 2000)

What was measured:
[1] = tested on: Human immunodeficiency virus 1; assay: Effective concentration to inhibit replication of viral strain HIV-1 IIIB in acutely infected C8166T cells; type: functional, organism-based; conditions: Human immunodeficiency virus 1, C8166T
Method in brief: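 HIV-1 IIIB infected C8166 T cells at MOI 0.001 in complete medium, then cultured 3 days with serially diluted inhibitor. Extracellular p24 core antigen was measured by ELISA on pooled supernatants (8 replicas) to give percent inhibition. EC50 came from a nonlinear Hill fit.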

[2] = target: T1, Human immunodeficiency virus type 1 protease (Human immunodeficiency virus 1, UniProt Q72874); assay: In vitro inhibition of HIV-1.
[3] = Area Under the Curve (AUC) for the compound is evaluated after the oral administration at 5 mg/kg.; type: ADME, organism-based; set-up: dose 5 mg/kg, route oral; conditions: in vivo
[4] = The plasma concentration is evaluated after oral administration a dose of 5 mg/kg; type: ADME, organism-based; set-up: dose 5 mg/kg, route oral
[5] = Oral bioavailability in rat (dose 5 mg/kg); type: ADME, organism-based; conditions: in vivo
[6] = Half life for the clearance after intravenous (iv) administration of 1 mg/kg; type: ADME, organism-based; set-up: dose 1 mg/kg, route intravenous; conditions: in vivo
[7] = Half life for the clearance after intravenous (iv) administration of dose of 1 mg/kg; type: ADME, organism-based; set-up: dose 1 mg/kg, route intravenous; conditions: in vivo
[8] = tested on: Human immunodeficiency virus 2; assay: The binding affinity is evaluated for viral strains HIV-2 ROD; type: functional, organism-based
[9] = tested on: Human immunodeficiency virus 2; assay: Effective concentration to inhibit replication of viral strain HIV-2 ROD in acutely infected C8166T cells; type: functional, organism-based; conditions: Human immunodeficiency virus 2, C8166T
[10] = tested on: Human immunodeficiency virus 1; assay: The binding affinity is evaluated for viral strains HIV-1 IIIB; type: functional, organism-based
[11] = tested on: Human immunodeficiency virus 2; assay: The binding affinity is evaluated for viral strains HIV-2 ROD.; type: functional, organism-based
[12] = target: T1, Human immunodeficiency virus type 1 protease; assay: The inhibitory concentration was evaluated for viral strains HIV-2 ROD using a HIV protease HPLC based assay.
[13] = The compound was evaluated for oral bioavailability in the rat at a peroral (po) dose of 5 mg/kg; type: ADME, organism-based; conditions: in vivo
[14] = The plasma concentration is evaluated after oral administration of 5 mg/kg; type: ADME, organism-based; set-up: dose 5 mg/kg, route oral

Row | SMILES | EC50 [1] | IC50 [2] | further results
1 | Cc1c(O)cccc1C(=O)N[C@@H](Cc1ccccc1)[C@H](O)CN1CC[C@@H](OCc2ccncc2)C[C@H]1C(=O)NC(C)(C)C | 32 nM | 12 nM | 
2 | CC(C)(C)NC(=O)[C@@H]1C[C@H](OCc2ccncc2)CCN1C[C@@H](O)[C@H](Cc1ccccc1)NC(=O)COc1ccccc1 |  | 1100 nM | 
3 | Cc1cccc(C)c1OCC(=O)N[C@@H](Cc1ccccc1)[C@H](O)CN1CC[C@@H](SCc2cccnc2)C[C@H]1C(=O)NC(C)(C)C | 6 nM | 1.7 nM | AUC [3]: 3.26 µM·h; Cmax [4]: 2320 nM; bioavailability [5]: 37%; half-life [6]: 30 min
4 | Cc1cc(S[C@@H]2CCN(C[C@@H](O)[C@H](Cc3ccccc3)NC(=O)COc3c(C)cccc3C)[C@H](C(=O)NC(C)(C)C)C2)nc(C)n1 | 1 nM | 1.5 nM | AUC [3]: 1.67 µM·h; half-life [7]: 102 min; bioavailability [5]: 29%
5 | Cc1ccccc1OCC(=O)N[C@@H](Cc1ccccc1)[C@H](O)CN1CC[C@@H](OCc2ccncc2)C[C@H]1C(=O)NC(C)(C)C |  | 120 nM | 
6 | CC(C)(C)NC(=O)[C@@H]1C[C@H](OCc2ccncc2)CCN1C[C@@H](O)[C@H](Cc1ccccc1)NC(=O)OCc1ccccc1 |  | 400 nM | 
7 | Cc1cccc(C)c1OCC(=O)N[C@@H](Cc1ccccc1)[C@H](O)CN1CC[C@@H](Sc2ccncc2)C[C@H]1C(=O)NC(C)(C)C | 2 nM |  | AUC [3]: 1.77 µM·h; Ki [8]: 0.023 nM; EC50 [9]: 3 nM; bioavailability [5]: 61%; half-life [6]: 24 min; Ki [10]: 0.006 nM
8 | Cc1ccccc1CCC(=O)N[C@@H](Cc1ccccc1)[C@H](O)CN1CC[C@@H](OCc2ccncc2)C[C@H]1C(=O)NC(C)(C)C |  | 2500 nM | 
9 | Cc1cccc(C)c1OCC(=O)N[C@@H](Cc1ccccc1)[C@H](O)CN(CC(C)C)S(=O)(=O)c1ccc(N)cc1 | 20 nM | 2.6 nM | 
10 | Cc1cccc(C)c1CCC(=O)N[C@@H](Cc1ccccc1)[C@H](O)CN1CC[C@@H](OCc2ccncc2)C[C@H]1C(=O)NC(C)(C)C |  | 2400 nM | 
11 | CC(C)(C)NC(=O)[C@@H]1C[C@H](OCc2ccncc2)CCN1C[C@@H](O)[C@H](Cc1ccccc1)NC(=O)CSc1ccccc1 |  | 4200 nM | 
12 | CC(C)(C)NC(=O)[C@@H]1C[C@H](OCc2ccncc2)CCN1C[C@@H](O)[C@H](Cc1ccccc1)NC(=O)O[C@@H]1CCOC1 |  | 260 nM | 
13 | Cc1cccc(C)c1OC(C)C(=O)N[C@@H](Cc1ccccc1)[C@H](O)CN1CC[C@@H](OCc2ccncc2)C[C@H]1C(=O)NC(C)(C)C (stereo not given in full) |  | 20 nM | 
14 | Cc1cccc(C)c1OCC(=O)N[C@@H](Cc1ccccc1)[C@H](O)CN1C[C@H]2CCCC[C@H]2C[C@H]1C(=O)NC(C)(C)C | 100 nM | 8.4 nM | 
15 | Cc1cccc(C)c1OCC(=O)N[C@@H](Cc1ccccc1)[C@H](O)CN1CC[C@@H](OCc2ccncc2)C[C@H]1C(=O)NC(C)(C)C | 24 nM | 7 nM | 
16 | Cc1cccc(C)c1COC(=O)N[C@@H](Cc1ccccc1)[C@H](O)CN1CC[C@@H](OCc2ccncc2)C[C@H]1C(=O)NC(C)(C)C |  | 420 nM | 
17 | CC(C)(C)NC(=O)[C@@H]1C[C@H](OCc2ccncc2)CCN1C[C@@H](O)[C@H](Cc1ccccc1)NC(=O)CCc1ccccc1 |  | 1400 nM | 
18 | CC(C)(C)NC(=O)[C@@H]1C[C@H](OCc2ccncc2)CCN1C[C@@H](O)[C@H](Cc1ccccc1)NC(=O)CCCc1ccccc1 |  | > 20000 nM | 
19 | CC(C)(C)NC(=O)[C@@H]1C[C@H](OCc2ccncc2)CCN1C[C@@H](O)[C@H](Cc1ccccc1)NC(=O)/C=C/c1ccccc1 |  | 11000 nM | 
20 | CC(C)[C@H](NC(=O)c1ccc2ccccc2n1)C(=O)N[C@@H](Cc1ccccc1)[C@H](O)CN1CC[C@@H](OCc2ccncc2)C[C@H]1C(=O)NC(C)(C)C | 5 nM |  | Ki [11]: 0.13 nM; IC50 [12]: 10 nM; EC50 [9]: 25 nM; Ki [10]: 0.031 nM
21 | Cc1ccccc1COC(=O)N[C@@H](Cc1ccccc1)[C@H](O)CN1CC[C@@H](OCc2ccncc2)C[C@H]1C(=O)NC(C)(C)C |  | 210 nM | 
22 | Cc1cccc(C)c1OCC(=O)N[C@@H](Cc1ccccc1)[C@H](O)CN1CC[C@@H](SCc2ccncc2)C[C@H]1C(=O)NC(C)(C)C | 4 nM | 1.8 nM | AUC [3]: 1.71 µM·h; bioavailability [13]: 22%; half-life [6]: 42 min; Cmax [14]: 1660 nM
